ChEMBL document CHEMBL1146217, “Growth inhibition of Mycobacterium bovis, Mycobacterium tuberculosis and Mycobacterium avium in vitro: effect of 1-beta-D-2'-arabinofuranosyl and 1-(2'-deoxy-2'-fluoro-beta-D-2'-ribofuranosyl) pyrimidine nucleoside analogs” (J Med Chem, 2007)
In brackets after ≈: the same amount, converted by molar mass.

Tests used:
Assay type in all cases: functional
Conditions in all cases: variant bovis BCG
[1] = system: Mycobacterium tuberculosis; test: Antimycobacterial activity against Mycobacterium bovis BCG at 100 ug/mL by microplate Alamar blue assay
Summary of the method: (§1)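 MABA with M. bovis BCG, M. tuberculosis H37Ra or M. avium ATCC 25291. DMSO stocks (10 mg/mL) diluted in 7H9GC; final inoculum 2.5 × 10⁵ CFU/mL. Incubated 6 days, then alamar blue plus Tween 80 added and read by fluorescence after about 24 h. […]. Tested in triplicate at 100, 50, 10 and 1 µg/mL; two experiments, mean reported.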

[2] = system: Mycobacterium tuberculosis; test: Antimycobacterial activity against Mycobacterium bovis BCG at 50 ug/mL by microplate Alamar blue assay; summary of the method: as §1
[3] = system: Mycobacterium tuberculosis; test: Antimycobacterial activity against Mycobacterium bovis BCG at 10 ug/mL by microplate Alamar blue assay; summary of the method: as §1
[4] = system: Mycobacterium tuberculosis; test: Antimycobacterial activity against Mycobacterium bovis BCG at 1ug/mL by microplate Alamar blue assay; summary of the method: as §1
[5] = system: Mycobacterium tuberculosis; test: Antimycobacterial activity against Mycobacterium bovis BCG by microplate Alamar blue assay
Summary of the method: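 Same alamar blue microplate setup (7H9GC, 2.5 × 10⁵ CFU/mL, 6 days, then dye read after about 24 h), using 2-fold compound dilutions. MIC90 is the lowest concentration giving about 90% inhibition relative to bacteria-only wells after background subtraction. Visual MIC is the lowest concentration preventing the blue-to-pink change.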

| SMILES | inhibition at 100 µg/mL [1] [%] | inhibition at 50 µg/mL [2] [%] | inhibition at 10 µg/mL [3] [%] | inhibition at 1 µg/mL [4] [%] | MIC90 [5] [µg/mL] |
| --- | --- | --- | --- | --- | --- |
| O=c1[nH]c(=O)n([C@@H]2O[C@H](CO)[C@@H](O)[C@@H]2O)cc1C(O)C(Br)Br (some centres not stated) | 0 |  |  |  |  |
| O=c1[nH]c(=O)n([C@@H]2O[C@H](CO)[C@@H](O)[C@@H]2O)cc1Br | 0 |  |  |  |  |
| Cc1cn([C@@H]2O[C@H](CO)[C@@H](O)[C@@H]2O)c(=O)[nH]c1=S | 0 |  |  |  |  |
| CCCCCCCCCCC#Cc1cn([C@@H]2O[C@H](CO)[C@@H](O)[C@H]2F)c(=O)[nH]c1=O | 100 | 100 | 100 | 70 | 1 (≈ 2.44 µM) |
| CCCCCCCCCCCC#Cc1cn([C@@H]2O[C@H](CO)[C@@H](O)[C@H]2F)c(=O)[nH]c1=O | 100 | 100 | 100 | 90 | 1 (≈ 2.36 µM) |
| CCCCCCCCCCCCC#Cc1cn([C@@H]2O[C@H](CO)[C@@H](O)[C@@H]2O)c(=O)[nH]c1=O | 100 | 100 | 50 |  | 10 (≈ 22.9 µM) |
| CCCCCCCCCCCCC#Cc1cn([C@@H]2O[C@H](CO)[C@@H](O)[C@H]2F)c(=O)[nH]c1=O | 100 | 100 | 50 |  | 10 (≈ 22.8 µM) |
| CCCc1ccc(C#Cc2cn([C@@H]3O[C@H](CO)[C@@H](O)[C@@H]3O)c(=O)[nH]c2=O)cc1 | 100 | 50 |  |  | 100 (≈ 259 µM) |
| CCOC(=O)/C=C/c1cn([C@@H]2O[C@H](CO)[C@@H](O)[C@H]2F)c(=O)[nH]c1=O | 0 |  |  |  |  |
| CCOC(=O)C(Cl)C(O)c1cn([C@@H]2O[C@H](CO)[C@@H](O)[C@H]2F)c(=O)[nH]c1=O (some centres not stated) | 0 |  |  |  |  |
| CCOC(=O)C(Br)C(O)c1cn([C@@H]2O[C@H](CO)[C@@H](O)[C@H]2F)c(=O)[nH]c1=O (some centres not stated) | 0 |  |  |  |  |
| O=c1[nH]c(=O)n([C@@H]2O[C@H](CO)[C@@H](O)[C@H]2F)cc1Br | 0 |  |  |  |  |
| O=C(O)/C=C/c1cn([C@@H]2O[C@H](CO)[C@@H](O)[C@@H]2O)c(=O)[nH]c1=O | 0 |  |  |  |  |
| COC(CI)c1cn([C@@H]2O[C@H](CO)[C@@H](O)[C@@H]2O)c(=O)[nH]c1=O (some centres not stated) | 0 |  |  |  |  |
| CCCCCC#Cc1cn([C@@H]2O[C@H](CO)[C@@H](O)[C@@H]2O)c(=O)[nH]c1=O | 25 |  |  |  |  |
| CCCCCCCCC#Cc1cn([C@@H]2O[C@H](CO)[C@@H](O)[C@@H]2O)c(=O)[nH]c1=O | 100 | 50 | 30 |  | 100 (≈ 263 µM) |

| SMILES | inhibition at 100 µg/mL [1] [%] | inhibition at 50 µg/mL [2] [%] | inhibition at 10 µg/mL [3] [%] | inhibition at 1 µg/mL [4] [%] | MIC90 [5] [µg/mL] |
| --- | --- | --- | --- | --- | --- |
| CCCCCCCCCCC#Cc1cn([C@@H]2O[C@H](CO)[C@@H](O)[C@@H]2O)c(=O)[nH]c1=O | 100 | 100 | 100 | 75 | 1 (≈ 2.45 µM) |
| CCCCCCCCCCCC#Cc1cn([C@@H]2O[C@H](CO)[C@@H](O)[C@@H]2O)c(=O)[nH]c1=O | 100 | 100 | 50 |  | 10 (≈ 23.7 µM) |
| O=c1[nH]c(=O)n([C@@H]2O[C@H](CO)[C@@H](O)[C@H]2F)cc1Cl | 50 | 50 |  |  |  |
| Cc1cn([C@@H]2O[C@H](CO)[C@@H](O)[C@H]2F)c(=O)[nH]c1=S | 25 |  |  |  |  |
| O=c1[nH]c(=O)n([C@@H]2O[C@H](CO)[C@@H](O)[C@@H]2O)cc1C(O)C(Cl)Cl (some centres not stated) | 0 |  |  |  |  |
| O=c1[nH]c(=O)n([C@@H]2O[C@H](CO)[C@@H](O)[C@@H]2O)cc1C(O)CI (some centres not stated) | 0 |  |  |  |  |
| O=C(O)C(I)C(O)c1cn([C@@H]2O[C@H](CO)[C@@H](O)[C@H]2F)c(=O)[nH]c1=O (some centres not stated) | 0 |  |  |  |  |
| O=c1[nH]c(=O)n([C@@H]2O[C@H](CO)[C@@H](O)[C@@H]2O)cc1Cl | 0 |  |  |  |  |
| O=c1[nH]c(=S)ccn1[C@@H]1O[C@H](CO)[C@@H](O)[C@@H]1O | 0 |  |  |  |  |
| CCCCCC#Cc1cn([C@@H]2O[C@H](CO)[C@@H](O)[C@H]2F)c(=O)[nH]c1=O | 50 |  |  |  |  |
| O=c1[nH]c(=S)ccn1[C@@H]1O[C@H](CO)[C@@H](O)[C@H]1F | 25 |  |  |  |  |
| CCOC(=O)/C=C/c1cn([C@@H]2O[C@H](CO)[C@@H](O)[C@@H]2O)c(=O)[nH]c1=O | 0 |  |  |  |  |
| CCCCCCCCC#Cc1cn([C@@H]2O[C@H](CO)[C@@H](O)[C@H]2F)c(=O)[nH]c1=O | 100 | 75 | 50 | 30 | 50 (≈ 131 µM) |
| O=C(O)/C=C/c1cn([C@@H]2O[C@H](CO)[C@@H](O)[C@H]2F)c(=O)[nH]c1=O | 0 |  |  |  |  |
| CO[C@H]1/C=C/O[C@@]2(C)Oc3c(C)c(O)c4c(O)c(c(/C=N/N5CCN(C)CC5)c(O)c4c3C2=O)NC(=O)/C(C)=C\C=C\[C@H](C)[C@H](O)[C@@H](C)[C@@H](O)[C@@H](C)[C@H](OC(C)=O)[C@@H]1C [RIFAMPIN] |  |  |  |  | 0.5 (≈ 0.608 µM) |
